From ChEMBL document CHEMBL5338733, “Heterobifunctional Ligase Recruiters Enable pan-Degradation of Inhibitor of Apoptosis Proteins” (J Med Chem, 2023) come the findings set out here.

The source made the active and inactive calls. No cut-off for these calls is given here.

The target of assay [1] is T1, von Hippel-Lindau disease tumor suppressor/IAP (Homo sapiens) (UniProt P98170+Q13489+Q13490+P40337). The assay is described as follows: PROTAC activity at VHL/IAP in human MM1.S cells assessed as induction of VHL30 degradation at 1 uM incubated for 16 hrs by western blot analysis. The class given is cell-based. A digest of the protocol:
(§1)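 MM.1S cells treated 16 h at the stated concentration. Lysed, run on SDS-PAGE and transferred to PVDF. Probed with primary antibodies overnight at 4 °C, then HRP secondaries, with ECL detection. Band densitometry normalized to loading control and to DMSO-treated cells. Averages of at least three independent experiments.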

Assay [2] deals with Protein cereblon/Zinc finger protein Aiolos (Homo sapiens) (UniProt Q96SW2+Q9UKT9). The assay is described as follows: PROTAC activity at CRBN/IKZF3 in human MM1.S cells assessed as induction of IKZF3 degradation at 1 uM incubated for 16 hrs by western blot analysis. The class given is cell-based. The essentials: as §1
In assay [3] the target is T2, von Hippel-Lindau disease tumor suppressor/Baculoviral IAP repeat-containing protein 2 (Homo sapiens) (UniProt Q13490+P40337). Kind of assay: PROTAC activity at VHL/IAP in human HG-3 cells harboring wild type VHL assessed as induction of cIAP1 degradation at 1 uM incubated for 16 hrs by western blot analysis. The class given is cell-based. A digest of the protocol:
(§2)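 HG3 cells expressing Cas9 (lentiviral, blasticidin-selected) transduced with sgRNA against VHL or control luciferase (≥95% tomato-positive by FACS at 48 h); treated 1 μM for 16 h; lysed, SDS-PAGE, PVDF immunoblot with ECL detection, bands quantified by densitometry.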

The target in assay [4] is T3, von Hippel-Lindau disease tumor suppressor/E3 ubiquitin-protein ligase XIAP (Homo sapiens) (UniProt P98170+P40337). The assay is described as follows: PROTAC activity at VHL/IAP in human HG-3 cells harboring wild type VHL assessed as induction of XIAP degradation at 1 uM incubated for 16 hrs by western blot analysis. It is filed as cell-based. A digest of the protocol:
as §2

The target in assay [5] is Baculoviral IAP repeat-containing protein 2 (Homo sapiens) (UniProt Q13490). Kind of assay: Induction of cIAP1 degradation in human VHL knock-out HG-3 cells at 1 uM incubated for 16 hrs by western blot analysis. The class given is cell-based. The essentials:
as §2

A further assay relates to RPMI-8226. Kind of assay: Cytotoxicity against human RPMI-8226 cells assessed as reduction in cell viability measured after 96 hrs in presence of TNF-alpha by CellTiter-Glo luminescent assay. The class given is functional, cell-based. Particulars: RPMI-8226, 96 h. The essentials: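 Cells kept in RPMI-1640 with 10% FBS, 1% penicillin/streptomycin and 1% L-glutamine at 37 °C, 5% CO2. Seeded with compounds and incubated 96 h at 37 °C with TNF-α at 1 ng/mL. Viability read by CellTiter-Glo luminescence and normalized to DMSO-treated control. Mean ± SD of biological triplicates.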

Assay [6] concerns the target Protein cereblon/E3 ubiquitin-protein ligase XIAP (Homo sapiens) (UniProt P98170+Q96SW2). Kind of assay: PROTAC activity at CRBN/IAP in human MM1.S cells assessed as induction of XIAP degradation by measuring remaining protein level at 0.1 uM incubated for 16 hrs by western blot analysis. It is filed as cell-based. The essentials:
as §1

The target of assay [7] is Protein cereblon/Baculoviral IAP repeat-containing protein 2 (Homo sapiens) (UniProt Q13490+Q96SW2). The assay is described as follows: PROTAC activity at CRBN/IAP in human MM1.S cells assessed as induction of cIAP1 degradation by measuring remaining protein level at 0.1 uM incubated for 16 hrs by western blot analysis. It is filed as cell-based. The essentials: as §1

The target of assay [8] is Protein cereblon/Baculoviral IAP repeat-containing protein 3 (Homo sapiens) (UniProt Q13489+Q96SW2). Kind of assay: PROTAC activity at CRBN/IAP in human MM1.S cells assessed as induction of cIAP2 degradation by measuring remaining protein level at 0.1 uM incubated for 16 hrs by western blot analysis. The class given is cell-based. A digest of the protocol:
as §1

Assay [9] has as its target Protein cereblon-IAP (Homo sapiens) (UniProt P98170+Q13489+Q13490+Q96SW2). Kind of assay: PROTAC activity at CRBN/IAP in human MM1.S cells assessed as induction of CRBN degradation by measuring remaining protein level at 0.1 uM incubated for 16 hrs by western blot analysis. It is filed as cell-based. The essentials: as §1
Assay [10] addresses T1, von Hippel-Lindau disease tumor suppressor/IAP (Homo sapiens). The assay is described as follows: PROTAC activity at VHL/IAP in human MM1.S cells assessed as induction of VHL30 degradation by measuring remaining protein level at 0.1 uM incubated for 16 hrs by western blot analysis. It is filed as cell-based. A digest of the protocol: as §1
Assay [11] deals with T2, von Hippel-Lindau disease tumor suppressor/Baculoviral IAP repeat-containing protein 2 (Homo sapiens). The assay is described as follows: PROTAC activity at VHL/IAP in human MM1.S cells assessed as induction of cIAP1 degradation at 0.1 to 1 uM incubated for 16 hrs by western blot analysis. Particulars: dose 0.1-1 µM. The class given is cell-based. The essentials: (§3)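 MM.1S cells (RPMI-1640, 10% FBS, 1% pen/strep, 1% L-glutamine, 37 °C, 5% CO2) exposed to compound or DMSO for 16 h. Lysed in IP lysis buffer, SDS-PAGE, PVDF transfer, primary antibody overnight at 4 °C, HRP secondary, ECL detection. Bands quantified densitometrically, normalized to loading control and DMSO, reported as remaining protein; at least three independent experiments.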

Assay [12] deals with von Hippel-Lindau disease tumor suppressor/Baculoviral IAP repeat-containing protein 3 (Homo sapiens) (UniProt Q13489+P40337). The assay is described as follows: PROTAC activity at VHL/IAP in human MM1.S cells assessed as induction of cIAP2 degradation at 0.1 to 1 uM incubated for 16 hrs by western blot analysis. The class given is cell-based. To be noted: dose 0.1-1 µM. The essentials:
as §3

For assay [13], the target named is T3, von Hippel-Lindau disease tumor suppressor/E3 ubiquitin-protein ligase XIAP (Homo sapiens). Kind of assay: PROTAC activity at VHL/IAP in human MM1.S cells assessed as induction of XIAP degradation at 0.1 to 1 uM incubated for 16 hrs by western blot analysis. To be noted: dose 0.1-1 µM. The class given is cell-based. The essentials: as §1
Assay [14] deals with von Hippel-Lindau disease tumor suppressor (Homo sapiens) (UniProt P40337). The assay is described as follows: Induction of VHL30 degradation in human MM1.S cells assessed as remaining protein level at 0.1 uM incubated for 16 hrs by western blot analysis. It is filed as cell-based. A digest of the protocol: as §1
Assay [15] concerns the target Baculoviral IAP repeat-containing protein 2 (Homo sapiens) (UniProt Q13490). Kind of assay: Induction of cIAP1 degradation in human MM1.S cells assessed as remaining protein level at 0.1 uM incubated for 16 hrs by western blot analysis. It is filed as cell-based. The essentials: (§4)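 Lysed, run on SDS-PAGE and transferred to PVDF. Probed with primary antibodies overnight at 4 °C, then HRP secondaries, with ECL detection. Band densitometry normalized to loading control and to DMSO-treated cells. Averages of at least three independent experiments.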

For assay [16], the target named is Baculoviral IAP repeat-containing protein 3 (Homo sapiens) (UniProt Q13489). Kind of assay: Induction of cIAP2 degradation in human MM1.S cells assessed as remaining protein level at 0.1 uM incubated for 16 hrs by western blot analysis. The class given is cell-based. A digest of the protocol:
as §4

Assay [17] has as its target Baculoviral IAP repeat-containing protein 2 (Homo sapiens) (UniProt Q13490). The assay is described as follows: Induction of cIAP1 degradation in human MM1.S cells at 1 uM incubated for 16 hrs by western blot analysis. It is filed as cell-based. The essentials: as §1

T2 sequence (P40337 whole entry, looked up): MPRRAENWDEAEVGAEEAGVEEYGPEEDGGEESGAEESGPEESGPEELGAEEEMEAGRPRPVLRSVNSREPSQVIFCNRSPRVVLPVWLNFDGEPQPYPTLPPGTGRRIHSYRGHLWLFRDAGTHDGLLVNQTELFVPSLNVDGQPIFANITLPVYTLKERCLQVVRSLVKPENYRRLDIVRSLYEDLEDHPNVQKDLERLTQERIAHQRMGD
T2 sequence (Q13490 whole entry, looked up): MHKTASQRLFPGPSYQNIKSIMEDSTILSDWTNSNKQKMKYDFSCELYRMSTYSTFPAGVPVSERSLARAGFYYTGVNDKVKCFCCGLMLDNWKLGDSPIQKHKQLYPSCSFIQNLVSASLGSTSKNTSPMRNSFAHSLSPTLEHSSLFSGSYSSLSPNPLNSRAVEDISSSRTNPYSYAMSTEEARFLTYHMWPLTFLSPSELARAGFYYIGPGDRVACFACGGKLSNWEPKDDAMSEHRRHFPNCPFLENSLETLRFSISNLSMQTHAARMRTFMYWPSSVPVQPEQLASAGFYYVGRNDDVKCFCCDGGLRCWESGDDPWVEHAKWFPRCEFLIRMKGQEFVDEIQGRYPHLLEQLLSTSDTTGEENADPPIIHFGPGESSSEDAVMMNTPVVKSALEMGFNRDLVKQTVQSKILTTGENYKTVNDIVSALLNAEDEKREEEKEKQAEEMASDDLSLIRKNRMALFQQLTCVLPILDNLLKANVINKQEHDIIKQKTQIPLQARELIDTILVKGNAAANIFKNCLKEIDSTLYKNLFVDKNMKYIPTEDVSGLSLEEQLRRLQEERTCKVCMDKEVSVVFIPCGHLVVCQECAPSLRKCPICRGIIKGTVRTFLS
T3 sequence (P40337 whole entry, looked up): as the sequence (P40337 whole entry, looked up) above
T3 sequence (P98170 whole entry, looked up): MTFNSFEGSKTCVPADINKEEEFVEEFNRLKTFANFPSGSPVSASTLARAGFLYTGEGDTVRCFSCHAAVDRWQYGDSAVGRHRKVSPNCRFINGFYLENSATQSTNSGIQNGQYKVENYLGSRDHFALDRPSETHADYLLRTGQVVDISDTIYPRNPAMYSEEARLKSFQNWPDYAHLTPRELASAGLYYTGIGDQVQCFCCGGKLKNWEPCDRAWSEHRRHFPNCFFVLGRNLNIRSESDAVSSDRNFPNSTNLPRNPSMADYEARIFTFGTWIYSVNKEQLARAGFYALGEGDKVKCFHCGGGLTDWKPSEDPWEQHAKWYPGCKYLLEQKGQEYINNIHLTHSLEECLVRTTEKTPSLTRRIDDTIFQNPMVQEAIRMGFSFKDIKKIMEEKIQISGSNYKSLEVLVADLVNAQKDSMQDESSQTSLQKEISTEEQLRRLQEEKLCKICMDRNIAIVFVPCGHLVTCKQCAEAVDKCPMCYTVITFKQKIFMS
Baculoviral IAP repeat-containing protein 2 (Homo sapiens), sequence (Q13490 whole entry): as the sequence (Q13490 whole entry, looked up) above
T1 sequence (P40337 whole entry, looked up): as the sequence (P40337 whole entry, looked up) above
T1 sequence (P98170 whole entry, looked up): as the sequence (P98170 whole entry, looked up) above
T1 sequence (Q13489 whole entry, looked up): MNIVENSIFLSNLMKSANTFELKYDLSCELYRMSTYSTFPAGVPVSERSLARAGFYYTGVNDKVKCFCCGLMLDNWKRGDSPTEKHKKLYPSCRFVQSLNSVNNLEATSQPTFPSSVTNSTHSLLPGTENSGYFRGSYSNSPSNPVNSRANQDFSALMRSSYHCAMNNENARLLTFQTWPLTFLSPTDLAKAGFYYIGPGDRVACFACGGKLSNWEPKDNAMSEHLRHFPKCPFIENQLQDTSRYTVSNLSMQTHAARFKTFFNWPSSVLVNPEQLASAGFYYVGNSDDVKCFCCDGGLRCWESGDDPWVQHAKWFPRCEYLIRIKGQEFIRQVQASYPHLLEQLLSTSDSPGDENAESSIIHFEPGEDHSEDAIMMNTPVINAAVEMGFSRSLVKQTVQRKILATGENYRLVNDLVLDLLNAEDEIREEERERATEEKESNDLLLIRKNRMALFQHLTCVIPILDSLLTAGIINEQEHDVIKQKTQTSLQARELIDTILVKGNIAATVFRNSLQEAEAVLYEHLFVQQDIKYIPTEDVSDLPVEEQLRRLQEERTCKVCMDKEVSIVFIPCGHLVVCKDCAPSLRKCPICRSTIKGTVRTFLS
T1 sequence (Q13490 whole entry, looked up): as the sequence (Q13490 whole entry, looked up) above
von Hippel-Lindau disease tumor suppressor (Homo sapiens), sequence (P40337 whole entry, looked up): as the sequence (P40337 whole entry, looked up) above
Baculoviral IAP repeat-containing protein 3 (Homo sapiens), sequence (Q13489 whole entry): as the sequence (Q13489 whole entry, looked up) above

`CN[C@@H](C)C(=O)N[C@H](C(=O)N1C[C@@H](Oc2cccc(OCCCCOCCCC(=O)N[C@H](C(=O)N3C[C@H](O)C[C@H]3C(=O)NCc3ccc(-c4scnc4C)cc3)C(C)(C)C)c2)C[C@H]1C(=O)N[C@@H]1CCCc2ccccc21)C1CCCCC1`: the result in assay [1] was Active.

As for `CN[C@@H](C)C(=O)N[C@H](C(=O)N1C[C@@H](Oc2cccc(OCCCCOCCCCNc3cccc4c3C(=O)N(C3CCC(=O)NC3=O)C4=O)c2)C[C@H]1C(=O)N[C@@H]1CCCc2ccccc21)C1CCCCC1` (stereo not given in full), the result in [2] was Active.

Turning to `CN[C@@H](C)C(=O)N[C@H](C(=O)N1CC(Oc2cccc(OCCCCCCOCCCCCCOCC(=O)N[C@H](C(=O)N3C[C@H](O)C[C@H]3C(=O)NCc3ccc(-c4scnc4C)cc3)C(C)(C)C)c2)C[C@H]1C(=O)N[C@@H]1CCCc2ccccc21)C1CCCCC1` (single isomer, unassigned), the result in assay [3], in assay [4] and in assay [5] was Active.

`CN[C@@H](C)C(=O)N[C@H](C(=O)N1C[C@@H](Oc2cccc(OCCCCC(=O)N[C@H](C(=O)N3C[C@@H](O)C[C@H]3C(=O)NCc3ccc(-c4scnc4C)cc3)C(C)(C)C)c2)C[C@H]1C(=O)N[C@@H]1CCCc2ccccc21)C1CCCCC1`: the IC50 in the assay with RPMI-8226 is above 5 µM.

Turning to `CN[C@@H](C)C(=O)N[C@H](C(=O)N1C[C@@H](Oc2cccc(OCCCCCCCCNc3cccc4c3C(=O)N(C3CCC(=O)NC3=O)C4=O)c2)C[C@H]1C(=O)N[C@@H]1CCCc2ccccc21)C1CCCCC1` (stereo not given in full), the Activity in assay [6] was found to be 4%; in assay [7], 5%; in assay [8], 14%; in assay [9], 90%.

In the case of `CN[C@@H](C)C(=O)N[C@H](C(=O)N1C[C@@H](Oc2cccc(OCCCCCOCCCCCOCCCCCCNc3cccc4c3C(=O)N(C3CCC(=O)NC3=O)C4=O)c2)C[C@H]1C(=O)N[C@@H]1CCCc2ccccc21)C1CCCCC1` (stereo not given in full), in assay [2], the outcome was Active.

Turning to `CN[C@@H](C)C(=O)N[C@H](C(=O)N1C[C@@H](Oc2cccc(OCCCCCCCC(=O)N[C@H](C(=O)N3C[C@H](O)C[C@H]3C(=O)NCc3ccc(-c4scnc4C)cc3)C(C)(C)C)c2)C[C@H]1C(=O)N[C@@H]1CCCc2ccccc21)C1CCCCC1`, the result in assay [3], in assay [4] and in [5] was Active.

Consider `CN[C@@H](C)C(=O)N[C@H](C(=O)N1C[C@@H](Oc2cccc(OCCCCC(=O)N[C@H](C(=O)N3C[C@H](O)C[C@H]3C(=O)NCc3ccc(-c4scnc4C)cc3)C(C)(C)C)c2)C[C@H]1C(=O)N[C@@H]1CCCc2ccccc21)C1CCCCC1`, for which the Activity in [10] was determined as 38%. Further, the result in assay [11], in assay [12] and in assay [13] was Active.

On to `CN[C@@H](C)C(=O)N[C@H](C(=O)N1C[C@@H](Oc2ccccc2)C[C@H]1C(=O)N[C@@H]1CCCc2ccccc21)C1CCCCC1`, for which the values for the Activity in assay [14], in assay [15] and in assay [16] were 72%, 7% and 47%, respectively. For the same compound, the outcome in assay [17] was Active.

Turning to `CN[C@@H](C)C(=O)N[C@H](C(=O)N1C[C@@H](Oc2cccc(OCCOCCOCC(=O)N[C@H](C(=O)N3C[C@H](O)C[C@H]3C(=O)NCc3ccc(-c4scnc4C)cc3)C(C)(C)C)c2)C[C@H]1C(=O)N[C@@H]1CCCc2ccccc21)C1CCCCC1`, the outcome in [3], in assay [4] and in assay [5] was Active.
